The record followed here is ChEMBL document CHEMBL1143934, “Design and synthesis of biologically active analogues of vitamin K2: evaluation of their biological activities with cultured human cell lines” (Bioorg Med Chem, 2008).

One data set has as its system MG-63. As to the kind of experiment: Induction of apoptosis against human MG63 cells after 72 hrs. Format: functional, cell-based. The method in brief:
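MG-63 osteosarcoma cells, double thymidine block (2.5 mM, 12 h each) for S-phase synchronization. Treated 3 days at 10^-5 and 10^-6 M in DMEM. Permeabilized with 0.2% Triton X plus RNase, 37 °C for 1 h. Stained with propidium iodide 50 µg/mL, 4 °C for 20 min. DNA content by flow cytometry, 488 nm. Mean ± SD of three independent experiments.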

Data set [1] deals with Vitamin K-dependent gamma-carboxylase (Mus musculus). Kind of data set: Ratio of Vmax to Km assessed as 14CO2 incorporation for 30 mins.
Substrate in data set [2]: CC1=C(C/C=C(\C)CC/C=C(\C)CC/C=C(\C)CC/C=C(\C)CO)C(=O)c2ccccc2C1=O
As to the kind of experiment: (§1) Activity for gamma-glutamylcarboxylase assessed as 14CO2 incorporation. The method in brief: (§2)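 Mouse liver microsomal γ-glutamylcarboxylase. Reduced (hydroquinone) vitamin K as cofactor, 8 concentrations. Fixed enzyme level with 3.6 mM FLEEL substrate. Buffer: 16 µM ProFIX19 propeptide, 1.4 mM NaH14CO3, 25 mM MOPS pH 7.0, 500 mM NaCl, 0.16% phosphatidylcholine, 0.16% CHAPS, 8 mM DTT, 0.8 M ammonium sulfate. 14CO2 incorporated into peptide over 30 min counted by scintillation. Km and Vmax from initial rates by double-reciprocal plot.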

Substrate in data set [3]: CC(C)=CCC/C(C)=C/CC/C(C)=C/CC/C(C)=C/CC1=C(C)C(=O)c2ccccc2C1=O
Described as §1. In outline: as §2

Substrate in data set [4]: CC1=C(C/C=C(\C)CC/C=C(\C)CC/C=C(\C)CC/C=C(\C)CO)C(=O)c2ccccc2C1=O
Kind of data set: (§3) Activity for gamma-glutamylcarboxylase assessed as 14CO2 incorporation for 30 mins. The method in brief: as §2

Substrate in data set [5]: CC(C)=CCC/C(C)=C/CC/C(C)=C/CC/C(C)=C/CC1=C(C)C(=O)c2ccccc2C1=O
The description is as §3. The method in brief:
as §2

Regarding `CC(C)=CCC/C(C)=C/CC/C(C)=C/CC/C(C)=C/CC1=C(C)C(=O)c2ccccc2C1=O`, in the data set on MG-63, the Activity entry is “Dose-dependent effect”. As for `CC1=C(C/C=C(\C)CC/C=C(\C)CC/C=C(\C)CO)C(=O)c2ccccc2C1=O`, the Activity entry with MG-63 is “Dose-dependent effect”. On to `CC1=C(C/C=C(\C)CC/C=C(\C)CC/C=C(\C)CC/C=C(\C)CO)C(=O)c2ccccc2C1=O`, for which the Vmax/Km in data set [1] worked out at 50 pmol/microM. For the same molecule, in the data set on MG-63, the Activity result was “Dose-dependent effect”. Take `CC1=C(C/C=C(\C)CC/C=C(\C)CC/C=C(\C)CC/C=C(\C)C=O)C(=O)c2ccccc2C1=O`: the Activity result in the data set on MG-63 was “Dose-dependent effect”.

Turning to `CC1=C(C/C=C(\C)CC/C=C(\C)CC/C=C(\C)C=O)C(=O)c2ccccc2C1=O`, the Activity result with MG-63 was “Dose-dependent effect”.

`CC1=C(C/C=C(\C)CC/C=C(\C)CO)C(=O)c2ccccc2C1=O`: the Activity entry in the data set with MG-63 is “Dose-dependent effect”. Still for that read-out and setting: the result for `CC(C)=CCC/C(C)=C/CC1=C(C)C(=O)c2ccccc2C1=O` reads “Dose-dependent effect”.

Turning to `CC(C)=CCC/C(C)=C/CC/C(C)=C/CC1=C(C)C(=O)c2ccccc2C1=O`, the Activity result in the data set on MG-63 was “Dose-dependent effect”. On the same count and under the same terms, the result for `CC1=C(C/C=C(\C)CC/C=C(\C)C=O)C(=O)c2ccccc2C1=O` reads “Dose-dependent effect”.

B1: Vitamin K-dependent gamma-carboxylase (Homo sapiens), P38435 (protein)
chain: MAVSAGSARTSPSSDKVQKDKAELISGPRQDSRIGKLLGFEWTDLSSWRRLVTLLNRPTDPASLAVFRFLFGFLMVLDIPQERGLSSLDRKYLDGLDVCRFPLLDALRPLPLDWMYLVYTIMFLGALGMMLGLCYRISCVLFLLPYWYVFLLDKTSWNNHSYLYGLLAFQLTFMDANHYWSVDGLLNAHRRNAHVPLWNYAVLRGQIFIVYFIAGVKKLDADWVEGYSMEYLSRHWLFSPFKLLLSEELTSLLVVHWGGLLLDLSAGFLLFFDVSRSIGLFFVSYFHCMNSQLFSIGMFSYVMLASSPLFCSPEWPRKLVSYCPRRLQQLLPLKAAPQPSVSCVYKRSRGKSGQKPGLRHQLGAAFTLLYLLEQLFLPYSHFLTQGYNNWTNGLYGYSWDMMVHSRSHQHVKITYRDGRTGELGYLNPGVFTQSRRWKDHADMLKQYATCLSRLLPKYNVTEPQIYFDIWVSINDRFQQRIFDPRVDIVQAAWSPFQRTSWVQPLLMDLSPWRAKLQEIKSSLDNHTEVVFIADFPGLHLENFVSEDLGNTSIQLLQGEVTVELVAEQKNQTLREGEKMQLPAGEYHKVYTTSPSPSCYMYVYVNTTELALEQDLAYLQELKEKVENGSETGPLPPELQPLLEGEVKGGPEPTPLVQTFLRRQQRLQEIERRRNTPFHERFFRFLLRKLYVFRRSFLMTCISLRNLILGRPSLEQLAQEVTYANLRPFEAVGELNPSNTDSSHSNPPESNPDPVHSEF
As for B1, the Michaelis constant (Km) in data set [2] worked out at 2 µM; in data set [3], 13.3 µM. The Vmax in data set [4] is 99.9 pmol; in data set [5], 126 pmol.

As a reminder, the Km is the concentration of substrate that gives half-maximal velocity.
